ChEMBL document CHEMBL1121432, “Tricyclics with analgesic and antidepressant activity. 1. [[(Alkylamino)ethyl]thio]dibenz[b,f]oxepins and 10,11-dihydro derivatives” (1980)

Key:
Format in all cases: functional
Mus musculus [1] = test: Analgesic activity for the inhibition of phenylquinone induced writhing (PQW) after subcutaneous administration to mice; conditions: sc
Mus musculus [2] = test: Anticonvulsant activity to prevent pentamethylenetetrazole (MTZ) induced lethality in mice after oral administration
Mus musculus [3] = test: Antidepressant activity to prevent tetrabenazine induced ptosis (TBZ) in mice after intraperitoneal administration; conditions: ip
Mus musculus [4] = test: Antipsychotic activity to prevent amphetamine induced lethality in mice after oral administration
How it was run: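 Male CD-1 mice in groups of ten, 18-28 g, dosed orally; controls got distilled water-Tween 80. d-Amphetamine sulfate 21 mg/kg sc 60 min post-drug, then aggregated five per wire cage at 80-84 °F. Dead mice replaced by marked untreated mice every 15 min. Deaths counted at 5 h post-amphetamine.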

Mus musculus [5] = test: Delay in response to noxious heat stimuli in mice by tail flick method after subcutaneous administration; conditions: sc
Mus musculus [6] = test: Tested for antipsychotic activity to prevent amphetamine induced lethality in mice after intraperitoneal administration; conditions: ip
How it was run: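 Male CD-1 mice in groups of ten, 18-28 g, dosed ip; controls got distilled water-Tween 80. d-Amphetamine sulfate 21 mg/kg sc 60 min later, then aggregated five per wire cage at 80-84 °F. Dead mice replaced by marked untreated mice every 15 min. Deaths counted at 5 h post-amphetamine.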

Mus musculus [7] = test: Tested for analgesic activity for the inhibition of phenylquinone induced writhing (PQW) after oral administration to mice

Row | SMILES | ED50 (Mus musculus [1]) [mg/kg] | ED50 (Mus musculus [2]) [mg/kg] | ED50 (Mus musculus [3]) [mg/kg] | ED50 (Mus musculus [4]) [mg/kg] | ED50 (Mus musculus [5]) [mg/kg] | ED50 (Mus musculus [6]) [mg/kg] | ED50 (Mus musculus [7]) [mg/kg]
1 | CNCCSC1Cc2ccccc2Oc2ccccc21 (stereo not given) | 4.8 | 50 | 0.9 | > 20 | 11.6 | – | –
2 | c1ccc2c(c1)CC(SCCN1CCOCC1)c1ccccc1O2 (stereo not given) | < 25 | > 50 | > 20 | > 20 | > 25 | – | –
3 | CN(C)CCSC1=Cc2ccccc2Oc2ccccc21 | 5.8 | 50 | 8.4 | > 20 | > 25 | – | –
4 | CN(CCSC1=Cc2ccccc2Oc2ccccc21)CC1CC1 | 6 | > 50 | > 20 | – | > 25 | – | –
5 | CNCCSC1Cc2ccccc2Oc2ccc(SC)cc21 (stereo not given) | 6.4 | 50 | 12.7 | > 20 | > 25 | – | –
6 | CN(C)CCSC1=Cc2ccccc2Oc2ccc(F)cc21 | 10.3 | > 50 | – | > 20 | 23.9 | – | –
7 | CNCCSC1=Cc2ccccc2Oc2ccccc21 | – | 50 | – | – | 11.6 | > 20 | –
8 | CNCCSC1=Cc2ccccc2Oc2ccc(SC)cc21 | < 25 | > 50 | 6.1 | > 20 | > 25 | – | –
9 | O=C(c1ccc(F)cc1)C1CCN(CCSC2Cc3ccccc3Oc3ccccc32)CC1 (stereo not given) | 10.9 | > 50 | > 20 | > 20 | > 25 | – | 9.5
10 | CSc1ccc2c(c1)C(SCCN(C)C)Cc1ccccc1O2 (stereo not given) | 10.4 | > 50 | 16 | > 20 | > 25 | – | –
11 | CN(C)CCSC1Cc2ccccc2Oc2ccccc21 (stereo not given) | > 25 | 50 | – | > 20 | > 25 | – | –
12 | CSc1ccc2c(c1)C(SCCN(C)C)=Cc1ccccc1O2 | 5.3 | > 50 | 9.4 | > 20 | 14.1 | – | –
13 | CNCCSC1Cc2ccccc2Oc2ccc(Cl)cc21 (stereo not given) | 5.3 | < 50 | 1.5 | > 20 | 22.4 | – | 11.3
14 | CNCCSC1=Cc2ccccc2Oc2ccc(Cl)cc21 | 16 | > 50 | 5.9 | > 20 | > 25 | – | –
15 | Br.CCN(CC)CCSC1Cc2ccccc2Oc2ccc(SC)cc21 (stereo not given) | 25 | > 50 | > 20 | > 20 | > 25 | – | –
16 | Br.CN1CCN(CCSC2Cc3ccccc3Oc3ccccc32)CC1 (stereo not given) | 6.3 | > 50 | > 20 | – | > 25 | – | –
17 | CN(C)CCSC1Cc2ccccc2Oc2ccc(Cl)cc21 (stereo not given) | < 25 | 30 | – | – | > 25 | – | –
18 | C1=C(SCCN2CCOCC2)c2ccccc2Oc2ccccc21 | > 25 | > 50 | – | – | > 25 | – | –
19 | CSc1ccc2c(c1)C(SCCN(C(C)C)C(C)C)=Cc1ccccc1O2 | > 25 | > 50 | 25 | – | > 25 | – | –
20 | CN(C)CCSC1=Cc2ccccc2Oc2ccc(Cl)cc21 | > 25 | > 50 | > 20 | > 20 | > 25 | – | –
21 | CCNCCSC1Cc2ccccc2Oc2ccccc21 (stereo not given) | 6.6 | > 50 | 20 | – | > 25 | – | –

Row | SMILES | ED50 (Mus musculus [1]) [mg/kg] | ED50 (Mus musculus [2]) [mg/kg] | ED50 (Mus musculus [3]) [mg/kg] | ED50 (Mus musculus [4]) [mg/kg] | ED50 (Mus musculus [5]) [mg/kg] | ED50 (Mus musculus [6]) [mg/kg] | ED50 (Mus musculus [7]) [mg/kg]
22 | CNCCSC1Cc2ccccc2Oc2ccc(F)cc21 (stereo not given) | – | 31.6 | 0.8 | > 20 | 5.1 | – | –
23 | CCN(CC)CCSC1=Cc2ccccc2Oc2ccccc21 | 25 | > 50 | > 20 | > 20 | > 25 | – | –
24 | c1ccc(CCNCCSC2Cc3ccccc3Oc3ccccc32)cc1 (stereo not given) | 9.3 | > 50 | > 20 | 23 | > 25 | – | –
25 | C1=C(SCCNCCc2ccccc2)c2ccccc2Oc2ccccc21 | 13.6 | > 50 | > 20 | > 20 | > 25 | – | –
26 | CN(C)CCSC1Cc2ccccc2Oc2ccc(F)cc21 (stereo not given) | – | 52.3 | 2 | > 20 | 7.9 | – | –
27 | Fc1ccc2c(c1)C(SCCNCC1CC1)Cc1ccccc1O2 (stereo not given) | 10.7 | > 50 | > 20 | > 20 | > 25 | – | –
28 | CCN(CC)CCSC1Cc2ccccc2Oc2ccc(Cl)cc21 (stereo not given) | 14.8 | > 50 | > 20 | – | > 25 | – | –
29 | CCN(CC)CCSC1=Cc2ccccc2Oc2ccc(SC)cc21 | > 25 | > 50 | > 20 | > 20 | > 25 | – | –
30 | C=CCNCCSC1Cc2ccccc2Oc2ccc(F)cc21 (stereo not given) | 10.6 | > 50 | 3.5 | > 20 | > 25 | – | –
31 | Fc1ccc2c(c1)C(SCCNCCc1ccccc1)Cc1ccccc1O2 (stereo not given) | > 10 | > 50 | – | > 20 | > 25 | – | –
32 | CCN(CC)CCSC1Cc2ccccc2Oc2ccccc21 (stereo not given) | 6.9 | > 50 | > 20 | > 20 | > 25 | – | –
33 | C#CCN(C)CCSC1=Cc2ccccc2Oc2ccccc21 | 25 | > 50 | 12.2 | – | > 25 | – | –
34 | CCN(C)CCSC1=Cc2ccccc2Oc2ccccc21 | 25 | > 50 | 20 | – | > 25 | – | –
35 | CCN(C)CCSC1=Cc2ccccc2Oc2ccc(SC)cc21 | 25 | > 50 | – | > 20 | > 25 | – | –
36 | CC(C)=CCN1CC[C@]2(C)c3cc(O)ccc3C[C@H]1[C@H]2C [(+)-PENTAZOCINE] | 2.4 | > 25 | – | > 20 | 14.6 | – | –
37 | CN(C)CCCN1c2ccccc2Sc2ccc(Cl)cc21 [CHLORPROMAZINE] | – | > 50 | – | 2.8 | – | – | –
38 | CN1C(=O)CN=C(c2ccccc2)c2cc(Cl)ccc21 [DIAZEPAM] | – | 1.4 | – | > 20 | – | – | –
39 | CNCCSC1=Cc2ccccc2Oc2ccc(F)cc21 [FLURADOLINE] | – | > 50 | 0.32 | > 50 | 11.3 | – | 24.7
40 | CN(C)CCCN1c2ccccc2CCc2ccccc21 [IMIPRAMINE] | 11 | 50 | 1.3 | > 20 | > 25 | – | –
41 | CN1CC[C@]23c4c5ccc(O)c4O[C@H]2[C@@H](O)C=C[C@H]3[C@H]1C5 [MORPHINE] | 0.36 | > 25 | 8.1 | > 20 | – | – | –
